How the values were obtained:
[1] = biological target: 5-hydroxytryptamine receptor 4 (Cavia porcellus) (UniProt O70528); test: Ability to displace [3H]GR-113808 from 5-hydroxytryptamine 4 receptor at concentration of 10e-6 M in guinea pig
Summary of the method: (§1)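 Guinea pig striatal membranes (males, 220–224 g) in 50 mM HEPES pH 7.4, incubated in duplicate at 37 °C for 30 min with 0.6 nM [3H]GR 113808. Filtration on polyethylenimine-soaked GF/B filters. Nonspecific binding with 10 μM 5-HT. Screened as percent inhibition at 10⁻⁶ and 10⁻⁸ M; Ki derived for compounds giving over 40% inhibition at 10⁻⁸ M.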

[2] = biological target: 5-hydroxytryptamine receptor 4 (Cavia porcellus, UniProt O70528); test: Ability to displace [3H]GR-113808 from 5-hydroxytryptamine 4 receptor; summary of the method: as §1
Chain of 5-hydroxytryptamine receptor 4 (Cavia porcellus, UniProt O70528) (O70528 whole entry): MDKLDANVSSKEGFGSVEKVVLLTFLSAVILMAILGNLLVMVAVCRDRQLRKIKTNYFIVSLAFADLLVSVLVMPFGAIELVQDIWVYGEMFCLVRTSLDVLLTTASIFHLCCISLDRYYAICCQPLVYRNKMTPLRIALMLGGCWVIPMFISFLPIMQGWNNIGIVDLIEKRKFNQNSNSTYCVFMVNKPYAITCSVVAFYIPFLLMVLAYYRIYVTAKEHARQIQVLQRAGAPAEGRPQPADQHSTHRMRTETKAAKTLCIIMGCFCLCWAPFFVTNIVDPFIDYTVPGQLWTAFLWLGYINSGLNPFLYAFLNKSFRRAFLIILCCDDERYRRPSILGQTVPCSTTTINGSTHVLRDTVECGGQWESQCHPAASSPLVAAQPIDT

[3] = biological target: 5-hydroxytryptamine receptor 4 (Cavia porcellus) (UniProt O70528); test: Ability to displace [3H]GR-113808 from 5-hydroxytryptamine 4 receptor at concentration of 10e-8 M in guinea pig; summary of the method: as §1
Mus musculus [4] = test: Antinociceptive activity in the mouse writhing test after intraperitoneal dose of 0.01 mg/kg; format: functional
Summary of the method: (§2)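 Male OF1 mice (20–24 g), groups of eight. Compounds in saline given ip (10 mL/kg) 15 min before ip 0.6% aqueous acetic acid (10 mL/kg). Stretches per animal counted over 10 min, starting 10 min after acid. Stretch defined as back arching, pelvic rotation and hind limb extension. Data are mean ± SEM; ANOVA then Fisher PLSD.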

Mus musculus [5] = test: Antinociceptive activity in the mouse writhing test after intraperitoneal dose of 0.1 mg/kg; format: functional; summary of the method: as §2
Mus musculus [6] = test: Antinociceptive activity in the mouse writhing test before administration of the compound; format: functional; summary of the method: as §2
Mus musculus [7] = test: Antinociceptive activity in the mouse writhing test after intraperitoneal dose of 1 mg/kg; format: functional; summary of the method: as §2
[8] = Ability to recaprure NAD using [3H]nisoxetine at concentration of 10e-5 M
[9] = Lethal dose of the compound; format: ADME
Summary of the method: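 Male OF1 mice (20–24 g), in groups of four, received graded ip doses (12.5, 25, 50 mg/kg) in saline (10 mL/kg).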

[10] = biological target: Histamine H2 receptor (Rattus norvegicus) (UniProt P25102); test: Ability to displace [3H]tiotidine from histamine-H2 receptor at concentration of 10e-7 M
Chain of Histamine H2 receptor (Rattus norvegicus) (P25102 whole entry): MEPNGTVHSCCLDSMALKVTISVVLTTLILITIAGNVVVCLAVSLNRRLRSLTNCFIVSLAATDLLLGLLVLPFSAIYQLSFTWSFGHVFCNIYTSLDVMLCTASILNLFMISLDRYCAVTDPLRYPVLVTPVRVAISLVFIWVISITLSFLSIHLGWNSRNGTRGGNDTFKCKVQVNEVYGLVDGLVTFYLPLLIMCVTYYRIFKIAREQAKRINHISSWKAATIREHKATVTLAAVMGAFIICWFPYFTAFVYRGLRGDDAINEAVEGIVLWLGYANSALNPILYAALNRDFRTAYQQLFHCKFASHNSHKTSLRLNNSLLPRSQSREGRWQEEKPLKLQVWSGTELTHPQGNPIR

Vasopressin V2 receptor = Vasopressin V2 receptor (Sus scrofa, UniProt P32307); test: Ability to displace [3H]AVP from Vasopressin V2 receptor
Mus musculus [11] = test: Compound was tested at subtoxic doses of 12.5-25-50 mg/kg in mice; Symptoms are Hypoactivity,relaxation,Passivity.; format: ADME, organism-based; conditions: in vivo
Vasopressin V1b receptor = Vasopressin V1b receptor (Rattus norvegicus, UniProt P48974); test: Ability to displace [3H]AVP from vasopressin V1 receptor
Chain of Vasopressin V1b receptor (P48974 whole entry): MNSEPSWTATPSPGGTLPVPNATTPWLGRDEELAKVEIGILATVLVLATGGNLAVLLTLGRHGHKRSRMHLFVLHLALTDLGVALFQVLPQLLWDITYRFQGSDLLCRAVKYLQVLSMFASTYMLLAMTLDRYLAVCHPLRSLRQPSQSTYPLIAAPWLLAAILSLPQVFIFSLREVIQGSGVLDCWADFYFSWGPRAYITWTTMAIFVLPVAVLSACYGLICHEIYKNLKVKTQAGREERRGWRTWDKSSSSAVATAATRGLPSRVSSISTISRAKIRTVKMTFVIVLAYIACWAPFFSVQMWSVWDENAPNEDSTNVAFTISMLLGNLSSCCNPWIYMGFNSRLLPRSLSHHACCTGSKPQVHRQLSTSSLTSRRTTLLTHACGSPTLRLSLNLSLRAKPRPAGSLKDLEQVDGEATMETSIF

Mus musculus [12] = test: Antinociceptive activity in the mouse writhing test after intraperitoneal dose of 1 mg/kg; p<0.01; format: functional; summary of the method: as §2
[13] = Ability to recaprure NAD using [3H]-nisoxatine at concentration of 10e-7 M
[14] = biological target: 5-hydroxytryptamine receptor 6 (Homo sapiens) (UniProt P50406); test: Ability to displace [125I]LSD […] from 5-hydroxytryptamine 6 receptor at concentration of 10e-8 M
Chain of 5-hydroxytryptamine receptor 6 (Homo sapiens) (P50406 whole entry): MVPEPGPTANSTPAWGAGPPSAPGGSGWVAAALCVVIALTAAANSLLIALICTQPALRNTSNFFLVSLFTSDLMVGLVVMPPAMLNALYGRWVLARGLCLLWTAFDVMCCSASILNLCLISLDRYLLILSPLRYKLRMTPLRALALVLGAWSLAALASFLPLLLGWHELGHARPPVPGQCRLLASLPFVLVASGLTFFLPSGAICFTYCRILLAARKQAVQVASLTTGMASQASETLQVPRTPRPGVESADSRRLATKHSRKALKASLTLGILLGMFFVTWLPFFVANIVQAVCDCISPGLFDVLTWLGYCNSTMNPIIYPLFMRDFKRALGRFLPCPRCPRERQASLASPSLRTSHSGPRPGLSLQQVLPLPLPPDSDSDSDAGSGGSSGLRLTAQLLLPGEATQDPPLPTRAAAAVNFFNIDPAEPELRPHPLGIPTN

[15] = biological target: Beta-1 adrenergic receptor (Homo sapiens) (UniProt P08588); test: Ability to displace [3H]CGP-12177 from Beta-1 adrenergic receptor at concentration of 10e-5 M
Chain of Beta-1 adrenergic receptor (Homo sapiens) (P08588 whole entry, looked up): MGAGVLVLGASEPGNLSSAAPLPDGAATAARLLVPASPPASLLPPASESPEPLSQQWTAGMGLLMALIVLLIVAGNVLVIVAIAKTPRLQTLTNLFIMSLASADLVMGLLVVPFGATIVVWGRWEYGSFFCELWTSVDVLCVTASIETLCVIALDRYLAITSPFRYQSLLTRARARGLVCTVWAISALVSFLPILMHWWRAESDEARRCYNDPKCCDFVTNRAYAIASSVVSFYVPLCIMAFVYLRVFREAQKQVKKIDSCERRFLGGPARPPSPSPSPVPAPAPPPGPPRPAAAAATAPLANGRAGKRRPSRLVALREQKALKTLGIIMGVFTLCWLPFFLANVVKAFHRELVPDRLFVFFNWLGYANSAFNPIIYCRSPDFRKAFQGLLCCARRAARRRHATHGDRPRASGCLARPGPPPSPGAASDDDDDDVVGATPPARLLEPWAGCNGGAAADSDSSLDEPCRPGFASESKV

[16] = biological target: 5-hydroxytryptamine receptor 2B (Homo sapiens, UniProt P41595); test: Ability to displace [3H]5-HT from 5-hydroxytryptamine 2B receptor
[17] = biological target: Beta-2 adrenergic receptor (Homo sapiens) (UniProt P07550); test: Ability to displace [3H]CGP-12177 from Beta-2 adrenergic receptor at concentration of 10e-7 M
Chain of Beta-2 adrenergic receptor (Homo sapiens) (P07550 whole entry, looked up): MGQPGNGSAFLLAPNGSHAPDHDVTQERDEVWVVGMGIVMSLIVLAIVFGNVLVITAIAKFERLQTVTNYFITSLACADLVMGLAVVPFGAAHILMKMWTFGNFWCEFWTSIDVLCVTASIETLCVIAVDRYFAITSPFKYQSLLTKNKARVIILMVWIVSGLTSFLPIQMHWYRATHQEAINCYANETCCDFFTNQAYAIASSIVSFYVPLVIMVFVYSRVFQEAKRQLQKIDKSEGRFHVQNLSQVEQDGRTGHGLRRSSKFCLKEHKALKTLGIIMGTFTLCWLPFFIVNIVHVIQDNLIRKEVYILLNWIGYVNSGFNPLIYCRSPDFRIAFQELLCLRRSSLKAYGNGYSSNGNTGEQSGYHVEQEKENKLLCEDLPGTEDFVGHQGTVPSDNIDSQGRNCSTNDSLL

[18] = biological target: 5-hydroxytryptamine receptor 6 (Homo sapiens) (UniProt P50406); test: Ability to displace [125I]LSD […] from 5-hydroxytryptamine 6 receptor at concentration of 10e-6 M
D(2) dopamine receptor = D(2) dopamine receptor (Homo sapiens, UniProt P14416); test: Ability to displace [3H]YM-0915 from Dopamine receptor D2
[19] = biological target: 5-hydroxytryptamine receptor 4 (Mus musculus, UniProt P97288); test: Ability to displace [3H]GR-113808 from mouse 5-hydroxytryptamine 4 receptor in COS7 cells; format: cell-based, COS-7
[20] = biological target: 5-hydroxytryptamine receptor 2A (Homo sapiens, UniProt P28223); test: Ability to displace [3H]-ketanserin from 5-hydroxytryptamine 2A receptor
Mus musculus [21] = test: Compound was tested at toxic doses of 12.5-25-50 mg/kg in mice; Convulsions.; format: ADME, organism-based; conditions: in vivo
[22] = biological target: Histamine H1 receptor (Homo sapiens) (UniProt P35367); test: Ability to displace [3H]mepyramine from histamine H1 receptor at concentration of 10e-7 M
Chain of Histamine H1 receptor (Homo sapiens) (P35367 whole entry): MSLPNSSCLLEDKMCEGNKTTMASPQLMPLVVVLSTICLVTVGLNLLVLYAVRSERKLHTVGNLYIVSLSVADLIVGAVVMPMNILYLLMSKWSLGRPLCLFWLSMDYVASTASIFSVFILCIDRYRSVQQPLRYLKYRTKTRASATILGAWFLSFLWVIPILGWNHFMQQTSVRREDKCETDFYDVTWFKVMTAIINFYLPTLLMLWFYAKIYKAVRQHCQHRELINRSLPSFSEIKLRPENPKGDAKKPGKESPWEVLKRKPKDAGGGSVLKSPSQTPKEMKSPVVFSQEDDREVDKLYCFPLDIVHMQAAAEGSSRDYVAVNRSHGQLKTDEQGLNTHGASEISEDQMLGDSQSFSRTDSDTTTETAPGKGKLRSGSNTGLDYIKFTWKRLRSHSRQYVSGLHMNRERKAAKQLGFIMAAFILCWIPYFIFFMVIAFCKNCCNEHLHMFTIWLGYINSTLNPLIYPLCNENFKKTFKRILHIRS

Mus musculus [23] = test: Antinociceptive activity in the mouse writhing test after intraperitoneal dose of 0.1 mg/kg; p<0.05.; format: functional; summary of the method: as §2
[24] = biological target: Sodium-dependent serotonin transporter (Homo sapiens) (UniProt P31645); test: Ability to recapture 5-HT by displace [3H]paroxetine at serotonin transporter at concentration of 10e-7 M
Chain of Sodium-dependent serotonin transporter (Homo sapiens) (P31645 whole entry, looked up): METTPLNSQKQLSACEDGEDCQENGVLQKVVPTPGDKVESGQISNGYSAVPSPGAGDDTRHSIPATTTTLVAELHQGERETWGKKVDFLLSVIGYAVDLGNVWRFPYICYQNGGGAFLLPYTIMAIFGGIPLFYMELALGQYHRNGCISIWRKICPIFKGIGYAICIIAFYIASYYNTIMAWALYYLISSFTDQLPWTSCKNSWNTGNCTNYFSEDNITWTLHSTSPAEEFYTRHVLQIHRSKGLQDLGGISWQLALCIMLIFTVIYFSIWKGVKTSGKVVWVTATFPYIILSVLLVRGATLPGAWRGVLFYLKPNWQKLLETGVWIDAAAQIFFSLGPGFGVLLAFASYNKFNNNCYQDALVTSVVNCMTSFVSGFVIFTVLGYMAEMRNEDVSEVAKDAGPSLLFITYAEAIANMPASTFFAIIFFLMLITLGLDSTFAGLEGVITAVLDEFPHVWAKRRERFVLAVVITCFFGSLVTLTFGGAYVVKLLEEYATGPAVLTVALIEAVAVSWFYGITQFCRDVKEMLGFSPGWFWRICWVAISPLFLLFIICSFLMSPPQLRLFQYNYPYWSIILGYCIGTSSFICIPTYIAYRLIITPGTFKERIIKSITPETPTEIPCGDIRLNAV

[25] = biological target: Beta-1 adrenergic receptor (Homo sapiens) (UniProt P08588); test: Ability to displace [3H]CGP-12177 from Beta-1 adrenergic receptor at concentration of 10e-7 M
[26] = biological target: Sodium-dependent dopamine transporter (Rattus norvegicus) (UniProt P23977); test: Ability to recapture DA by displace [3H]GBR-12935 from dopamine transporter at concentration of 10e-7 M
Chain of Sodium-dependent dopamine transporter (Rattus norvegicus) (P23977 whole entry): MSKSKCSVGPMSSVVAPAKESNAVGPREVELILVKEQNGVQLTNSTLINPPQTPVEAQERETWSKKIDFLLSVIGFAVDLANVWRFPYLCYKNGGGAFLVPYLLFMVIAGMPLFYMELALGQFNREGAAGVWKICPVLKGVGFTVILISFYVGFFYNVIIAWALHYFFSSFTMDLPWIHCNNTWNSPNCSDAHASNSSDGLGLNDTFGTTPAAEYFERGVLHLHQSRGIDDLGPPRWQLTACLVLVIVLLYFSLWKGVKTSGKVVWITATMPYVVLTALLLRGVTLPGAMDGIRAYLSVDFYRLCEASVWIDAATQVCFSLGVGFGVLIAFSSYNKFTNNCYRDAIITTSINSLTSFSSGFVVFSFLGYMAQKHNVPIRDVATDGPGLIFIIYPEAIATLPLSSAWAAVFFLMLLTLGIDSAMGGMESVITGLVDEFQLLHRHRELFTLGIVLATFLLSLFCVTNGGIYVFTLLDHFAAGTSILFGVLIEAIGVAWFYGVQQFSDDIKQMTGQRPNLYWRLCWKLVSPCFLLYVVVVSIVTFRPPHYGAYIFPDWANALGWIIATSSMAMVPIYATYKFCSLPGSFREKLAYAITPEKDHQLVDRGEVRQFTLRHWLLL

[27] = biological target: Sodium-dependent serotonin transporter (Homo sapiens) (UniProt P31645); test: Ability to recapture 5-HT by displacing [3H]paroxetine at serotonin transporter at concentration of 10e-5 M
[28] = biological target: 5-hydroxytryptamine receptor 2C (Homo sapiens, UniProt P28335); test: Ability to displace [3H]mesulergine from 5-hydroxytryptamine 2C receptor
[29] = biological target: Histamine H2 receptor (Rattus norvegicus) (UniProt P25102); test: Ability to displace [3H]tiotidine from histamine-H2 receptor at concentration of 10e-5 M
[30] = biological target: Sodium-dependent dopamine transporter (Rattus norvegicus) (UniProt P23977); test: Ability to recapture DA by displace [3H]GBR-12935 from dopamine transporter at concentration of 10e-5 M
[31] = biological target: 5-hydroxytryptamine receptor 7 (Homo sapiens) (UniProt P34969); test: Ability to displace [125I]LSD […] from 5-hydroxytryptamine 7 receptor at concentration of 10e-8 M
Chain of 5-hydroxytryptamine receptor 7 (Homo sapiens) (P34969 whole entry): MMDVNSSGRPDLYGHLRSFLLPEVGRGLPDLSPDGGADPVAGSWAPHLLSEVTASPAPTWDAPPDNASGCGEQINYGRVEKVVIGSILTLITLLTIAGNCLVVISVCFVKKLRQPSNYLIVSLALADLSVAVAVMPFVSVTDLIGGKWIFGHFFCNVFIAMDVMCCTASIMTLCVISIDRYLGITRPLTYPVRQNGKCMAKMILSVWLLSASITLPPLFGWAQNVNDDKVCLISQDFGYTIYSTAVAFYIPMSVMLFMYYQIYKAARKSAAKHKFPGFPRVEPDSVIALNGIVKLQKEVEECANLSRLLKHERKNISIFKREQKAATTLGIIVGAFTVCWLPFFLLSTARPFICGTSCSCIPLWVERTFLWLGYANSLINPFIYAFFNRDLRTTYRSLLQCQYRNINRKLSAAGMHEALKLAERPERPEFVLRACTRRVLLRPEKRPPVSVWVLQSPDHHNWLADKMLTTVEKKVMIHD

[32] = biological target: Histamine H1 receptor (Homo sapiens) (UniProt P35367); test: Ability to displace [3H]-mepyramine from histamine H1 receptor at concentration of 10e-5 M
[33] = biological target: 5-hydroxytryptamine receptor 7 (Homo sapiens) (UniProt P34969); test: Ability to displace [125I]LSD […] from 5-hydroxytryptamine 7 receptor at concentration of 10e-6 M
[34] = biological target: Beta-2 adrenergic receptor (Homo sapiens) (UniProt P07550); test: Ability to displace [3H]-CGP-12,177 from adrenergic Beta-2 adrenergic receptor at concentration of 10e-5 M
[35] = biological target: 5-hydroxytryptamine receptor 1A (Mus musculus, UniProt Q64264); test: Ability to displace [3H]8-OH-DPAT from 5-hydroxytryptamine 1A receptor
D(1A) dopamine receptor = D(1A) dopamine receptor (Mus musculus, UniProt Q61616); test: Ability to displace [3H]SCH-23390 from Dopamine receptor D1
Mus musculus [36] = test: Antinociceptive activity in the mouse writhing test after intraperitoneal dose of 5 mg/kg; format: functional; summary of the method: as §2
Mus musculus [37] = test: Compound was tested at subtoxic dose of 25 mg/kg in mice; Symptoms are hyperactivity, irritability, stereotypy.; format: ADME, organism-based; parameters: dose 25 mg/kg; conditions: in vivo
Mus musculus [38] = test: Antinociceptive activity in the mouse writhing test after intraperitoneal dose of 30 mg/kg; format: functional; summary of the method: as §2

Chain of 5-hydroxytryptamine receptor 4 (Cavia porcellus) (O70528 whole entry): as the sequence (O70528 whole entry) above

CCCCN1CCC(COc2nc3ccccc3c3c2CCCCN3)CC1
inhibition [1]: 100%
Ki [2]: 16.3 nM
inhibition [3]: 44%

Cn1cc(C(=O)OCC2CCN(CCNS(C)(=O)=O)CC2)c2ccccc21
Stretches (Mus musculus [4]): 18.2
Stretches (Mus musculus [5]): 12.8
Stretches (Mus musculus [6]): 21.8
Stretches (Mus musculus [7]): 12.3

CN1CCC(COc2nc3ccccc3c3c2CCCN3)CC1
inhibition [1]: 100%
Ki [2]: 79.7 nM
inhibition [3]: 52%

C=CCN1CCC(COc2nc3ccccc3c3c2CCCN3)CC1
inhibition [1]: 100%
inhibition [3]: 31%

CCN1CCC(COc2nc3ccccc3c3c2CCCCN3)CC1
inhibition [1]: 100%
Ki [2]: 10.7 nM
inhibition [3]: 51%

CCCCN1CCC(COc2nc3ccc(Cl)cc3c3c2CCCCN3)CC1
inhibition [1]: 92%
inhibition [3]: 0%

CCCN1CCC(COc2nc3ccc(Cl)cc3c3c2CCCCN3)CC1
inhibition [1]: 91%
inhibition [3]: 5%

CCCCCN1CCC(COc2nc3ccccc3c3c2CCCCN3)CC1
inhibition [1]: 100%
inhibition [3]: 0%

CCCN1CCC(COc2nc3ccccc3c3c2CCCN3)CC1
inhibition [8]: 23%
Stretches (Mus musculus [4]): 19
LD50 [9]: 37.5 mg/kg
inhibition [10]: 0%
IC50 (Vasopressin V2 receptor): 11000 nM
Symptoms (Mus musculus [11]): Active
IC50 (Vasopressin V1b receptor): 3200 nM
Stretches (Mus musculus [12]): 12.5
inhibition [1]: 100%
Ki [2]: 2.89 nM
inhibition [13]: 17%
inhibition [14]: 0%
Stretches (Mus musculus [6]): 24.6
inhibition [15]: 39%
IC50 [16]: 200 nM
inhibition [17]: 0%
inhibition [18]: 12%
IC50 (D(2) dopamine receptor): 3400 nM
IC50 [19]: 0.56 nM
IC50 [20]: 5000 nM
Symptoms (Mus musculus [21]): Active
inhibition [22]: 0%
Stretches (Mus musculus [23]): 13.8
inhibition [24]: 0%
inhibition [25]: 0%
inhibition [26]: 13%
inhibition [27]: 79%
IC50 [28]: 3400 nM
inhibition [29]: 75%
inhibition [30]: 61%
inhibition [31]: 20%
inhibition [32]: 91%
inhibition [33]: 36%
inhibition [34]: 70%
inhibition [3]: 70%
IC50 [35]: 9100 nM
IC50 (D(1A) dopamine receptor): > 100000 nM

CN1C(C(=O)Nc2ccccn2)=C(O)c2ccccc2S1(=O)=O [PIROXICAM]
Stretches (Mus musculus [6]): 24.6
Stretches (Mus musculus [36]): 2.4

CCCCN1CCC(COc2nc3ccccc3c3c2CCCN3)CC1
inhibition [1]: 100%
Ki [2]: 10 nM
inhibition [3]: 77%

c1ccc2c3c(c(OCC4CCNCC4)nc2c1)CCCN3
inhibition [1]: 96%
inhibition [3]: 24%

CCCN1CCC(COc2nc3ccccc3c3c2CCCCN3)CC1
inhibition [1]: 100%
Ki [2]: 12.7 nM
inhibition [3]: 55%

COC(=O)C(c1ccccc1)C1CCCCN1 (centres undefined) [METHYLPHENIDATE]
Symptoms (Mus musculus [37]): Hyperactivity, irritability, stereotypy

CC(=O)Oc1ccccc1C(=O)O [ASPIRIN]
Stretches (Mus musculus [6]): 25.8
Stretches (Mus musculus [38]): 8.7

CCCN1CCC(COc2nc3ccc(Cl)cc3c3c2CCCN3)CC1
inhibition [1]: 100%
inhibition [3]: 0%

CCN1CCC(COc2nc3ccccc3c3c2CCCN3)CC1
inhibition [1]: 100%
Ki [2]: 13.1 nM
inhibition [3]: 55%

C#CCN1CCC(COc2nc3ccccc3c3c2CCCN3)CC1
inhibition [1]: 100%
inhibition [3]: 15%

CCCN1CCC(COc2nc3cc(Cl)ccc3c3c2CCCCN3)CC1
inhibition [1]: 98%
inhibition [3]: 0%

CCCCCN1CCC(COc2nc3ccccc3c3c2CCCN3)CC1
inhibition [1]: 100%
Ki [2]: 12.5 nM
inhibition [3]: 51%

CCCCN1CCC(COc2nc3ccc(Cl)cc3c3c2CCCN3)CC1
inhibition [1]: 100%
inhibition [3]: 2%

COc1[nH]c2ccc(F)cc2c1C(=O)OCC1CCN(CCNS(C)(=O)=O)CC1
Stretches (Mus musculus [4]): 16.5
Stretches (Mus musculus [5]): 11.5
Stretches (Mus musculus [6]): 20
Stretches (Mus musculus [7]): 11.2
